Results published in ChEMBL document CHEMBL4834404, “Template-Hopping Approach Leads to Potent, Selective, and Highly Soluble Bromo and Extraterminal Domain (BET) Second Bromodomain (BD2) Inhibitors” (J Med Chem, 2021).
Values after ≈ are worked out from the molar mass of the structure shown.

Tests used:
[1] = AUC in Wistar Han rat at 1 mg/kg, iv measured upto 7 hrs by LC-MS/MS analysis; format: ADME, organism-based; parameters: route intravenous, dose 1 mg/kg, time <=7; details: in vivo
In short: (§1)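 Surgically cannulated male Wistar Han rats (femoral vein dosing, jugular vein sampling), given 1 h iv infusion at target 1 mg/kg, 0.2 mg/mL in DMSO/10% (w/v) Kleptose HPB in saline (2:98 v/v); n = 1. Serial 25 μL blood samples predose to 7 h; parent compound by LC-MS/MS (LLQ 1−2 ng/mL); non-compartmental analysis of blood concentration−time profiles.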

[2] = Half life in Wistar Han rat at 1 mg/kg, iv measured upto 7 hrs by LC-MS/MS analysis; format: ADME, organism-based; details: in vivo; in short: as §1
[3] = Permeability of compound; format: ADME; details: not told; read-out: permeability
[4] = biological target: T1, Bromodomain-containing protein 3 (Homo sapiens, UniProt Q15059); assay: Inhibition of 6His-Thr-BRD3 (1 to 435 residues) BD1 domain (unknown origin) incubated for 30 mins by TR-FRET assay
Target sequence in this assay (Q15059 whole entry, the tested form may be a part): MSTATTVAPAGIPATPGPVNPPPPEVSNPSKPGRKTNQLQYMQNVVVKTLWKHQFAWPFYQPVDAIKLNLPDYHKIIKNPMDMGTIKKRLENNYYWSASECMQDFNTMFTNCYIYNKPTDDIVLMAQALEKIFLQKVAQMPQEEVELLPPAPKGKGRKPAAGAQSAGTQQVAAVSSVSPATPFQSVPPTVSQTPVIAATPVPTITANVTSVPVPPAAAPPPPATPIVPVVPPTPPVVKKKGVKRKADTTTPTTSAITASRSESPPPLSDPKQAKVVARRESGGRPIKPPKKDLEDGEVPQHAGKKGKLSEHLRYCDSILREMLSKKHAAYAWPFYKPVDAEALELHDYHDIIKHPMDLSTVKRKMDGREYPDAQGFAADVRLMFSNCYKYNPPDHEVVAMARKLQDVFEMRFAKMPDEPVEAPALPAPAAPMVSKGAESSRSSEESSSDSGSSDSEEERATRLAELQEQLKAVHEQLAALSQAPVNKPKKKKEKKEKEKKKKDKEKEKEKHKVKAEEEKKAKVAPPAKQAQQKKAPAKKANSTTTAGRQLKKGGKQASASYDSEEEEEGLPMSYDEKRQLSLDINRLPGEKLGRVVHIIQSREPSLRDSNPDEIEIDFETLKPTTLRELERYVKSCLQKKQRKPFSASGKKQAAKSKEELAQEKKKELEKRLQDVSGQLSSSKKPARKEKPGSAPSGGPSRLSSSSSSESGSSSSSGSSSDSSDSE

[5] = biological target: Voltage-gated inwardly rectifying potassium channel KCNH2 (Homo sapiens, UniProt Q12809); assay: Inhibition of human ERG
[6] = biological target: T1, Bromodomain-containing protein 3; assay: Inhibition of 6His-Thr-BRD3 (1 to 435 residues) BD2 domain Y348A or Y73A mutant (unknown origin) incubated for 30 mins by TR-FRET assay
Target sequence in this assay (Q15059 2-726 limits assumed): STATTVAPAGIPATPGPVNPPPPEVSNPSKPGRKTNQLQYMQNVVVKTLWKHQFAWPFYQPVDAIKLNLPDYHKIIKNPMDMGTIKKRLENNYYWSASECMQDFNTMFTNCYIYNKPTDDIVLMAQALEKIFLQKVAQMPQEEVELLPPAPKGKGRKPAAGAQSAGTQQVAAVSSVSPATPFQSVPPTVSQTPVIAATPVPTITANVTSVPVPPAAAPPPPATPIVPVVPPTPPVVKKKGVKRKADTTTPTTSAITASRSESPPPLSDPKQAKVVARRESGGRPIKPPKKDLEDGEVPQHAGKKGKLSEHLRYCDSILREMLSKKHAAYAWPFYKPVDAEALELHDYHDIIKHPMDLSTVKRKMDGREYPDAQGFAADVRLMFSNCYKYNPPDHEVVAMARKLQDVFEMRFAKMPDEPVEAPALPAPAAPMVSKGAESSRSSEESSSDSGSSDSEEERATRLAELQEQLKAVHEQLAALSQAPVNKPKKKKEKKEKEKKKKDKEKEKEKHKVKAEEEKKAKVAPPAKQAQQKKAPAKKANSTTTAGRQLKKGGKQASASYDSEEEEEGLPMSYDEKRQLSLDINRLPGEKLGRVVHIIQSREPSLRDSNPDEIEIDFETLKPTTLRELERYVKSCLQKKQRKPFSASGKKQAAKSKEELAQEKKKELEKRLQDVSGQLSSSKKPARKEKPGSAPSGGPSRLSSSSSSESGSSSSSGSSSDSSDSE

[7] = Oral bioavailability in Wistar Han rat at 3 mg/kg measured upto 24 hrs by LC-MS/MS analysis; format: ADME, organism-based; details: in vivo
In short: (§2)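 Three naive male Wistar Han rats dosed by oral gavage at target 3 mg/kg, suspended in 1% (w/v) methylcellulose aq at 0.6 mg/mL. Serial 25 μL blood samples via tail vein up to 24 h; parent compound by LC-MS/MS (LLQ 1 ng/mL) against standards in control blood; non-compartmental PK analysis.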

[8] = Unbound clearance in Wistar Han rat at 1 mg/kg, iv measured upto 7 hrs by LC-MS/MS analysis; format: ADME, organism-based; details: in vivo
[9] = Fraction unbound in Wistar Han rat at 1 mg/kg, iv measured upto 4 hrs by LC-MS/MS analysis; format: ADME, organism-based
In short: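 Control Wistar Han rat blood dialyzed against PBS by rapid equilibrium dialysis, 4 h at 37 °C, compound at 200 and 1000 ng/mL; matrix-matched aliquots analysed by LC-MS/MS; unbound fraction from buffer/blood peak area ratios, mean of the two concentrations.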

Albumin = Albumin (Homo sapiens, UniProt P02768); assay: Binding affinity to human serum albumin; format: ADME; details: isolated protein
In short: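 Chromatographic binding on chemically bonded HSA column (50 × 3 mm), 1.8 mL/min; mobile phase 50 mM ammonium acetate pH 7.4 with 2-propanol gradient (0−30% over 3 min, hold to 6 min, back to 0%); gradient retention time recorded.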

[10] = Inhibition of LPS-induced MCP1 production in PBMC (unknown origin); format: functional, tissue-based
Homo sapiens = organism: Homo sapiens; assay: Selectivity index, ratio of pIC50 of BRD4 BD1 (unknown origin) to pIC50 of BRD4 BD2 (unknown origin)
[11] = Metabolic stability in rat Hepatocyte assessed as intrinsic clearance at 0.5 uM incubated for 60 mins by LC-MS/MS analysis; format: ADME, tissue-based; details: hepatocytes, 1 h
[12] = biological target: Bromodomain-containing protein 4 (Homo sapiens, UniProt O60885, Y97A); assay: Inhibition of 6His-Thr-BRD4 (1 to 477 residues) BD1 Y97A mutant (unknown origin) incubated for 30 mins by TR-FRET assay
[13] = biological target: Bromodomain-containing protein 4 (Homo sapiens, UniProt O60885, Y390A); assay: Inhibition of 6His-Thr-BRD4 (1 to 477 residues) BD2 domain Y390A mutant (unknown origin) incubated for 30 mins by TR-FRET assay
[14] = Volume of distribution at steady state in Wistar Han rat at 1 mg/kg, iv measured upto 7 hrs by LC-MS/MS analysis; format: ADME, organism-based; details: in vivo, read-out: Vdss; in short: as §1
[15] = biological target: T2, Bromodomain-containing protein 2 (Homo sapiens, UniProt P25440); assay: Inhibition of 6His-Thr-BRD2 (1 to 473 residues) BD2 domain Y386A or Y113A mutant (unknown origin) incubated for 30 mins by TR-FRET assay
Blood = assay: Inhibition of LPS-stimulated MCP-1 production in human whole blood incubated for 24 hrs by mesoscale assay; format: functional, tissue-based
In short: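 Sodium-heparinized human whole blood preincubated 30 min with compound (DMSO dilutions, 140× stocks) at 37 °C, 5% CO₂, then stimulated with Salmonella typhosa LPS (200 ng/mL final) for 24 h. PBS added, plates centrifuged, supernatant MCP-1 quantified by MesoScale Discovery immunoassay.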

[16] = Dose normalized AUC in Wistar Han rat at 3 mg/kg, po measured upto 24 hrs by LC-MS/MS analysis; format: ADME, organism-based; details: in vivo; in short: as §2
[17] = Solubility of compound by CLND assay; format: physicochemical
[18] = biological target: T2, Bromodomain-containing protein 2; assay: Inhibition of 6His-Thr-BRD2 (1 to 473 residues) BD1 domain (unknown origin) incubated for 30 mins by TR-FRET assay
[19] = Clearance in Wistar Han rat at 1 mg/kg, iv measured upto 7 hrs by LC-MS/MS analysis; format: ADME, organism-based; details: in vivo; in short: as §1
[20] = biological target: T3, Bromodomain testis-specific protein (Homo sapiens, UniProt Q58F21); assay: Inhibition of 6His-FLAG-Tev-BRDT (1 to 397 residues) BD1 domain (unknown origin) incubated for 30 mins by TR-FRET assay
[21] = Metabolic stability in human Hepatocyte assessed as intrinsic clearance at 0.5 uM incubated for 120 mins by LC-MS/MS analysis; format: ADME, tissue-based; details: hepatocytes, 2 h
[22] = biological target: T3, Bromodomain testis-specific protein; assay: Inhibition of 6His-FLAG-Tev-BRDT (1 to 397 residues) BD2 domain Y309A or Y66A mutant (unknown origin) incubated for 30 mins by TR-FRET assay
[23] = Solubility of the compound in pH 6.5 FaSSIF at 1 mg measured after 4 hrs by HPLC analysis; format: physicochemical

Chain of Albumin (P02768 whole entry): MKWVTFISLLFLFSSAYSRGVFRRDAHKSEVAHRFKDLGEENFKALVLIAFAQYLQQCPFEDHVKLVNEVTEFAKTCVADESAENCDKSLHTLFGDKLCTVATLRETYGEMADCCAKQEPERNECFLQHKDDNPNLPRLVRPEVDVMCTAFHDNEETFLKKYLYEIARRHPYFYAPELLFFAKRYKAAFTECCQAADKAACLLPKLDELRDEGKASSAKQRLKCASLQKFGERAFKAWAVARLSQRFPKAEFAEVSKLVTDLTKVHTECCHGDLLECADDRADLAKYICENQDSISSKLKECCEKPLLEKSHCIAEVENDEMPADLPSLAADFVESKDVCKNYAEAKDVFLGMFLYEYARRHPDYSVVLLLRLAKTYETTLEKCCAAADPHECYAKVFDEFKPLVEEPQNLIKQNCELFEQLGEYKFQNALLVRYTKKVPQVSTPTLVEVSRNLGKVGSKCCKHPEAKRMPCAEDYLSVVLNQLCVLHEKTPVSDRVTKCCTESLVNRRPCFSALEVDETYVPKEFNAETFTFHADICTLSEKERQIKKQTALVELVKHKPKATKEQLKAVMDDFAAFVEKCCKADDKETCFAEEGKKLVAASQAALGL
T2 sequence (P25440 whole entry, the tested form may be a part): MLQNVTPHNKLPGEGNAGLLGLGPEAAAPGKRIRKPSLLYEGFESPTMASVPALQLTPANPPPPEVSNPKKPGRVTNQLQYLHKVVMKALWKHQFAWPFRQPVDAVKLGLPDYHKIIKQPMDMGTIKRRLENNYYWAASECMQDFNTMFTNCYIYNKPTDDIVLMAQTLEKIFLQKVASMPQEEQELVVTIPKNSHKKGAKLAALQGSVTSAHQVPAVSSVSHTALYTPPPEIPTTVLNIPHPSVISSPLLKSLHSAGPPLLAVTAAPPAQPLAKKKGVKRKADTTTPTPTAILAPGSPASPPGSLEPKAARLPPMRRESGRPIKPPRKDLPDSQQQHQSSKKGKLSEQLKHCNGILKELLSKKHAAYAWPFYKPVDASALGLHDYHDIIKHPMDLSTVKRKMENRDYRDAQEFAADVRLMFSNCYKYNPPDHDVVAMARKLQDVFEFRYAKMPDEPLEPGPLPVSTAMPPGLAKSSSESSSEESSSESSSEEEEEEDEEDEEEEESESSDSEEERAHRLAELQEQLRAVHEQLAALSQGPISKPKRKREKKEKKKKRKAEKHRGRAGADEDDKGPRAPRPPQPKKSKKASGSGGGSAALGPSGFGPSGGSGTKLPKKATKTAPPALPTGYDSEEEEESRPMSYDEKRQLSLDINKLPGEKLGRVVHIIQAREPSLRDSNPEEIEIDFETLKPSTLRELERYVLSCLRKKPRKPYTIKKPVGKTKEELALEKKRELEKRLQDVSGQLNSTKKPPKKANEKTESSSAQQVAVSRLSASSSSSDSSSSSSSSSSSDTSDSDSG
Chain of Voltage-gated inwardly rectifying potassium channel KCNH2 (Q12809 whole entry, the tested form may be a part): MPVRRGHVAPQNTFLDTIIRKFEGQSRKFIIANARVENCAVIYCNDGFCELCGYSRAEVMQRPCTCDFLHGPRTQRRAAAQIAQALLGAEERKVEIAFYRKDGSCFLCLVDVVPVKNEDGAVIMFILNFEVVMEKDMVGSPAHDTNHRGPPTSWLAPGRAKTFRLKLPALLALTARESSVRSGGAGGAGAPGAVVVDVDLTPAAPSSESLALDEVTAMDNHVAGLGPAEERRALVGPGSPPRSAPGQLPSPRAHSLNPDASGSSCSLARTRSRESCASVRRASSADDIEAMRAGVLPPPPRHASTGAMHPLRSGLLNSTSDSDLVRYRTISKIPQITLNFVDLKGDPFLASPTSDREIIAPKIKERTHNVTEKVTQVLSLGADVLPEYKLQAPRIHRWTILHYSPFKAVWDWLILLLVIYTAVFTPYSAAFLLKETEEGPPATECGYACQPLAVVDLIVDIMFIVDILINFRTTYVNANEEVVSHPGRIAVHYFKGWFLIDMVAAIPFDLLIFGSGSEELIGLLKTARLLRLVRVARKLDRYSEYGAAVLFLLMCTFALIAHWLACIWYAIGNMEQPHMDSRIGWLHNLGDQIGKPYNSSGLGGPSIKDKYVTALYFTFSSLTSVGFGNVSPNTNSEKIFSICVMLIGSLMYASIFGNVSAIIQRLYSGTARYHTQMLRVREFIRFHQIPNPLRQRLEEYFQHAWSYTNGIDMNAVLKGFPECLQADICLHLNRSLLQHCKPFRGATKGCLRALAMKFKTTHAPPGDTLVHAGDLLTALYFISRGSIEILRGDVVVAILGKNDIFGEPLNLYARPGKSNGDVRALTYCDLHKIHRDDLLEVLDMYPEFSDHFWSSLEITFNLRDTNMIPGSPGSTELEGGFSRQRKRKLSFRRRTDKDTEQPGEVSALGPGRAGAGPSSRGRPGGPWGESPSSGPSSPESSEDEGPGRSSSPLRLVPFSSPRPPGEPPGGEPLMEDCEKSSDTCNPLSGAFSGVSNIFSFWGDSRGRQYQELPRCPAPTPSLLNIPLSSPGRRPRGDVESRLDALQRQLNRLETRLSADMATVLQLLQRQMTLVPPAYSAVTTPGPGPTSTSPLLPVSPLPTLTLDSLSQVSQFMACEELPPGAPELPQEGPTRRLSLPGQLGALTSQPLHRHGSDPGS

SMILES: CCNC(=O)c1ccc(OCc2cccc(C)n2)c(-c2cn(C)nn2)c1
- AUC at 7 h [1]: 0.873 µg·h/mL
- half-life [2]: 27 min
- Papp [3]: 470 nm/s
- IC50 [4]: > 50.1 µM
- IC50 [5]: > 50.1 µM
- pIC50 [6]: 6.5
- bioavailability [7]: 59%
- CL free [8]: 6.12 L/h/kg
- fraction unbound at 4 h [9]: 0.19
- Activity (Albumin): 84%
- IC50 [10]: 0.251 µM
- Ratio pIC50 (Homo sapiens): 200
- CLH [11]: 1.09 mL/min/g
- IC50 [12]: 50.1 µM
- IC50 [13]: 0.251 µM
- Vd [14]: 0.7 L/kg
- pIC50 [15]: 5.8
- IC50 (Blood): 2.51 µM
- AUC/dose [16]: 30 kg·min/L
- solubility kinetic [17]: ≥ 0.137 mg/mL
- IC50 [18]: > 50.1 µM
- clearance [19]: 1.14 L/h/kg
- IC50 [20]: > 50.1 µM
- CLH [21]: 1.18 mL/min/g
- pIC50 [22]: 6.4

SMILES: CC(=O)Nc1c(F)cc(C(=O)N[C@H]2CC[C@H](O)CC2)cc1O[C@@H](C)c1ccccc1 [GSK046]
- Papp [3]: 17 nm/s
- solubility at 4 h [23]: 0.996 mg/mL (≈ 2400 µM)

SMILES: C[C@H](Oc1ccc(C(=O)NC2CC2)cc1-c1cn(C)nn1)c1ccccn1
- AUC at 7 h [1]: 1.18 µg·h/mL
- half-life [2]: 99 min
- Papp [3]: 150 nm/s
- IC50 [4]: 12.6 µM
- IC50 [5]: 39.8 µM
- pIC50 [6]: 7.1
- bioavailability [7]: 32%
- CL free [8]: 1.14 L/h/kg
- fraction unbound at 4 h [9]: 0.76
- Activity (Albumin): 84%
- IC50 [10]: 0.0158 µM
- Ratio pIC50 (Homo sapiens): 100
- CLH [11]: < 0.8 mL/min/g
- IC50 [12]: 5.01 µM
- IC50 [13]: 0.0501 µM
- Vd [14]: 1.8 L/kg
- pIC50 [15]: 6.6
- IC50 (Blood): 0.398 µM
- AUC/dose [16]: 23 kg·min/L
- solubility kinetic [17]: 0.145 mg/mL (≈ 399 µM)
- IC50 [18]: 39.8 µM
- clearance [19]: 0.84 L/h/kg
- CLH [21]: < 0.45 mL/min/g

SMILES: Cn1cc(-c2cc(C(=O)NCC[C@]3(F)CCCNC3)cc(Cc3ccccc3)n2)nn1
- Papp [3]: 19 nm/s
- Ratio pIC50 (Homo sapiens): 250
- IC50 [12]: 6.31 µM
- IC50 [13]: 0.0251 µM
- solubility kinetic [17]: ≥ 0.181 mg/mL

SMILES: CCNC(=O)c1ccc(OCc2ccc(OC)cc2)c(-c2cn(C)nn2)c1
- Papp [3]: 390 nm/s
- Ratio pIC50 (Homo sapiens): 65
- IC50 [12]: 20 µM
- IC50 [13]: 0.316 µM
- solubility kinetic [17]: ≥ 0.142 mg/mL

SMILES: CCNC(=O)c1cc(Cc2ccc(OC)cc2)nc(-c2cn(C)nn2)c1
- Papp [3]: 320 nm/s
- Ratio pIC50 (Homo sapiens): > 65
- IC50 [12]: > 50.1 µM
- IC50 [13]: 0.794 µM
- solubility kinetic [17]: 0.053 mg/mL (≈ 151 µM)

SMILES: Cn1cc(-c2cc(C(=O)NCCCC3CCNCC3)cc(Cc3ccccc3)n2)nn1
- Papp [3]: < 3 nm/s
- Ratio pIC50 (Homo sapiens): 400
- IC50 [12]: 10 µM
- IC50 [13]: 0.0251 µM
- solubility kinetic [17]: ≥ 0.134 mg/mL

SMILES: Cn1cc(-c2cc(C(=O)NCC[C@H]3CNCCO3)cc(Cc3ccccc3)n2)nn1
- Papp [3]: 48 nm/s
- Ratio pIC50 (Homo sapiens): 250
- IC50 [12]: 15.8 µM
- IC50 [13]: 0.0631 µM
- solubility kinetic [17]: ≥ 0.189 mg/mL

SMILES: CCNC(=O)c1cc(Cc2cccc3[nH]ccc23)nc(-c2cn(C)nn2)c1
- AUC at 7 h [1]: 0.778 µg·h/mL
- half-life [2]: 52.2 min
- Papp [3]: 300 nm/s
- IC50 [4]: 31.6 µM
- IC50 [5]: 31.6 µM
- pIC50 [6]: 7.5
- bioavailability [7]: 31%
- CL free [8]: 12.3 L/h/kg
- Activity (Albumin): 90%
- IC50 [10]: 0.0251 µM
- Ratio pIC50 (Homo sapiens): 315
- CLH [11]: 1.98 mL/min/g
- IC50 [12]: 10 µM
- IC50 [13]: 0.0316 µM
- Vd [14]: 1.1 L/kg
- pIC50 [15]: 7.3
- IC50 (Blood): 0.398 µM
- AUC/dose [16]: 15 kg·min/L
- solubility kinetic [17]: ≥ 0.148 mg/mL
- IC50 [18]: 25.1 µM
- clearance [19]: 1.26 L/h/kg
- IC50 [20]: 25.1 µM
- CLH [21]: < 0.45 mL/min/g
- pIC50 [22]: 7.3

SMILES: CCNC(=O)c1cc(Cc2cccc(OC)c2)nc(-c2cn(C)nn2)c1
- Papp [3]: 470 nm/s
- Ratio pIC50 (Homo sapiens): > 80
- IC50 [12]: > 50.1 µM
- IC50 [13]: 0.631 µM
- solubility kinetic [17]: ≥ 0.045 mg/mL

SMILES: CCNC(=O)c1ccc(OCc2ccccc2)c(-c2cn(C)nn2)c1
- Papp [3]: 46 nm/s
- Ratio pIC50 (Homo sapiens): 100
- IC50 [12]: 12.6 µM
- IC50 [13]: 0.126 µM
- solubility kinetic [17]: 0.046 mg/mL (≈ 137 µM)

SMILES: CCNC(=O)c1cc(Cc2ccccc2)nc(C(=O)NC)c1
- Papp [3]: 390 nm/s
- solubility at 4 h [23]: 0.31 mg/mL (≈ 1040 µM)
- solubility kinetic [17]: ≥ 0.102 mg/mL
